Results on one molecule are retold here after PMC8640676 (Journal of Pesticide Science, 2021).

Data set [1] deals with T1, protoporphyrinogen oxidase (PPO) (Canis lupus familiaris, UniProt A0A8I3Q7Z3).
T1 sequence (A0A8I3Q7Z3 1-480): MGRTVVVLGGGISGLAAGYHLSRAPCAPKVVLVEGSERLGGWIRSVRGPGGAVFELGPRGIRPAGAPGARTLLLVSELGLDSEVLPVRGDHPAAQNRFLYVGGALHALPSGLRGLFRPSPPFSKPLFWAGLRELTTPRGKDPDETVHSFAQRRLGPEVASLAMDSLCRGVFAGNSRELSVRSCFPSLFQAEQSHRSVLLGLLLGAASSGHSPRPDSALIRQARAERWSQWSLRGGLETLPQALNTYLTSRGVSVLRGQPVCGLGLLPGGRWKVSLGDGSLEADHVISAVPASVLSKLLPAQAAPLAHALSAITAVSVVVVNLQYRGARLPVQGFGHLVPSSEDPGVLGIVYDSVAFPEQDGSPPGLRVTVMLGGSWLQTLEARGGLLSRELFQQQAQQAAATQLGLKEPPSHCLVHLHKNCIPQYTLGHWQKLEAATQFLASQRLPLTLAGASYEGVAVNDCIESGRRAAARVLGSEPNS
The data set is described as follows: PPO-inhibition assay, dog liver mitochondrial fraction. It counts as biochemical. In a few lines:
(§1)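 Liver mitochondria came from pooled SD rats and humans, or were freshly kit-isolated from Crl:CD1 mice and TOYO beagles. They were used at 0.2 mg protein/mL in 100 mM Tris-HCl pH 7.5 with 0.1% Triton-X, 1 mM EDTA and 40 mM ascorbate, preincubated 10 min at 37°C, then given 0.5 µM protoporphyrinogen IX. PPIX fluorescence (ex 410/em 630 nm) was read for 60 min at 37°C. Heat-killed mitochondria gave the background, and IC50 came from 4-parameter fits over 3 runs.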

The target in data set [2] is T2, protoporphyrinogen oxidase (PPO) (Mus musculus, UniProt P51175).
T2 sequence (P51175 1-477): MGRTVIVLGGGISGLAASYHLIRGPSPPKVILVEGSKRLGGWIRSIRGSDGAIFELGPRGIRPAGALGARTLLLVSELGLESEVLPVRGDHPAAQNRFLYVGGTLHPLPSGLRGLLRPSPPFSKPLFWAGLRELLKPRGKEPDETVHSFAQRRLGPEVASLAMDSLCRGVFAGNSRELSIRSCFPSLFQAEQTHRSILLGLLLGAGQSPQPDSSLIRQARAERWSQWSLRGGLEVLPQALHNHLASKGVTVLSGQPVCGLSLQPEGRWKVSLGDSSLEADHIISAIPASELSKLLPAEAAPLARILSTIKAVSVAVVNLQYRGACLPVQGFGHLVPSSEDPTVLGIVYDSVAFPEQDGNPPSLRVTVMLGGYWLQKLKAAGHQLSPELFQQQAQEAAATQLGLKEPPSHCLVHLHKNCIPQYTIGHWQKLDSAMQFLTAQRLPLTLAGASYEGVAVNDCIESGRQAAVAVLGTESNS
The data set is described as follows: PPO-inhibition assay, mouse liver mitochondrial fraction. It counts as biochemical. In a few lines: as §1

Data set [3] in a line: Toxicokinetics in plasma, dog 90-day study. It counts as in vivo. The following applies: dog plasma, 90-day oral capsule administration.
Data set [4] can be described thus: Toxicokinetics in plasma, mouse 90-day study. Format: in vivo. The following applies: mice, 90-day dietary administration (data not shown).
Data set [5] in a line: 90-day subchronic toxicity study with epyrifenacil in rats. Format: in vivo, rat. The following applies: Crl:CD(SD), rat, in vivo, oral. In a few lines:
(§2)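 Crl:CD(SD) rats, 10 per sex per group, had free access to diet containing 0 (basal diet), 50, 300 or 800 ppm for 90 consecutive days. TK satellite groups held 4 rats per sex. The study was run to test guidelines under GLP.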

The subject of a further data set is Crl:CD(SD) rats. The data set is described as above. It counts as in vivo, rat. A digest of the protocol:
as §2

Data set [6] in a line: Toxicokinetics in plasma, rat 90-day study. Format: in vivo. The following applies: rats, 90-day dietary administration (data not shown).
Data set [7] deals with T3, protoporphyrinogen oxidase (PPO) (Homo sapiens, UniProt P50336).
T3 sequence (P50336 1-477): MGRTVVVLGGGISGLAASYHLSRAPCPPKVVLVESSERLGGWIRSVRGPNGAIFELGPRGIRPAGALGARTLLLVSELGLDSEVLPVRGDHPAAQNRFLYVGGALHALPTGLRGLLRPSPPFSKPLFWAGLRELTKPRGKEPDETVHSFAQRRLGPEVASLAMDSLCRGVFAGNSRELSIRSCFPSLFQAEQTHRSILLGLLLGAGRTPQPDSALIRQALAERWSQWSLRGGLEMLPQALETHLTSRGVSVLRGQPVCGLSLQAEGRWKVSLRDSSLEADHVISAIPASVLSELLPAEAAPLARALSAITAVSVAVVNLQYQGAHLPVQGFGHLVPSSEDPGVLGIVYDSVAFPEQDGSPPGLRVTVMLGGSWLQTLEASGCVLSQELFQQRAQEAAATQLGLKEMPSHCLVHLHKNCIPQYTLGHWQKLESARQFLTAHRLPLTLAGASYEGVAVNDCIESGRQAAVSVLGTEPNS
The data set is described as follows: PPO-inhibition assay, human liver mitochondrial fraction. It counts as biochemical. A digest of the protocol: as §1

A short description of data set [8]: In vitro metabolism study in liver microsomes. It counts as in vitro ADME. The following applies: human liver microsomes, 10 µM, NADPH, 37°C.
Data set [9] in a line: In vitro metabolism study in liver microsomes. It counts as in vitro ADME. The following applies: rat liver microsomes, 10 µM, NADPH, 37°C. On the technique in general: Liver microsomes are vesicles of endoplasmic reticulum, rich in cytochrome P450 enzymes.
A short description of data set [10]: 90-day subchronic toxicity study with epyrifenacil in mice. Format: in vivo. The following applies: Crl:CD1(ICR), mouse, in vivo, oral. A digest of the protocol:
(§3)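 Crl:CD1(ICR) mice, 10 per sex per group, had free access to diet containing 0 (basal diet), 5, 25 or 100 ppm for 90 consecutive days. TK satellite groups held 24 mice per sex. The study was run to test guidelines under GLP.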

The test system of the next data set is Crl:CD1(ICR) mice. Described as above. The following applies: mouse, 90-day study. Format: in vivo. In a few lines:
as §3

Data set [11] has as its target T4, protoporphyrinogen oxidase (PPO) (Rattus norvegicus, UniProt D3ZVN7).
T4 sequence (D3ZVN7 1-488): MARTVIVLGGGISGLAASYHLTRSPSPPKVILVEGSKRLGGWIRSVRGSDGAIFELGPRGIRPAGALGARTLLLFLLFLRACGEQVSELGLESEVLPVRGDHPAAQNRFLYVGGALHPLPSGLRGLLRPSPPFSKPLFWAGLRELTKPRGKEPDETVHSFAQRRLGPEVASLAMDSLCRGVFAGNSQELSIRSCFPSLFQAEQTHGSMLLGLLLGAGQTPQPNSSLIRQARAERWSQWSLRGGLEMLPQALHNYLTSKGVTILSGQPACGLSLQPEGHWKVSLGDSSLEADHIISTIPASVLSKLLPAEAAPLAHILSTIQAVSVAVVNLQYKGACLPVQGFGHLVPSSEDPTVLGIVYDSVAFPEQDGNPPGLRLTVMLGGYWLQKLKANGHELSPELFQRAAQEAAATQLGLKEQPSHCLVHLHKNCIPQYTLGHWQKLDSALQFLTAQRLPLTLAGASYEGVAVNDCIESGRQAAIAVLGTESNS
The data set is described as follows: PPO-inhibition assay, rat liver mitochondrial fraction. It counts as biochemical. A digest of the protocol:
as §1

The nature of data set [12]: In vitro metabolism study in liver microsomes. It counts as in vitro ADME. The following applies: mouse liver microsomes, 10 µM, NADPH, 37°C.
Data set [13] is described as follows: 90-day subchronic toxicity study with epyrifenacil in dogs. The following applies: beagle, dog, in vivo, oral. Format: in vivo, dog. In a few lines:
(§4)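 Beagles, 4 per sex per group, were dosed orally with gelatin capsules at 0, 100, 300 or 1000 mg/kg/day for 90 consecutive days. The study was run to test guidelines under GLP.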

The test system of a further data set is Beagle dogs. The description is as above. It counts as in vivo, dog. A digest of the protocol: as §4
The nature of data set [14]: Incubation of epyrifenacil without microsomal fractions. It counts as in vitro ADME. The following applies: 30 min of incubation.

Usually IC50 stands for the concentration that inhibits the measured activity by half. One may read the NOAEL as the highest tested level that showed no adverse finding. For `CCOC(=O)COc1ncccc1Oc1cc(-n2c(=O)cc(C(F)(F)F)n(C)c2=O)c(F)cc1Cl` [epyrifenacil, ethyl[(3-{2-chloro-4-fluoro-5-[3-methyl-2,6-dioxo-4-(trifluoromethyl)-3,6-dihydropyrimidin-1(2H)-yl]phenoxy}pyridin-2-yl)oxy]acetate], the IC50 in [1] is 7.6 ± 0.18 nM; in [2], 2.2 ± 0.03 nM; in [7], 10.2 ± 0.66 nM; in data set [11], 2.6 ± 0.05 nM. Also, the “Parent epyrifenacil detected in plasma” value in data set [3] is reported as “not more than 0.04 µg/mL”; in data set [4], “no measurable amount”; in data set [6] it was “no measurable amount”. Further, the no-observed-adverse-effect level (NOAEL) at 90 days in data set [5] (female) was found to be 19 mg/kg/day; in data set [5] (male) it was 3 mg/kg/day; in data set [10] (female) it was 4.1 mg/kg/day; in data set [10] (male), 0.7 mg/kg/day; in data set [13] (female), 300 mg/kg/day; in [13] (male), 100 mg/kg/day. The “NOAEL, fold change vs. corresponding mouse value” with Crl:CD(SD) rats (female rats vs female mice) is on record as 4.6 fold; in the data set with Crl:CD(SD) rats (male rats vs male mice), 4.3 fold; in the data set with Beagle dogs (female dogs vs female mice) it was 73 fold; with Beagle dogs (male dogs vs male mice), 143 fold. Besides, the Major adverse findings entry is listed as “Hepatocyte injury caused by porphyrin accumulation, hepatocellular hypertrophy, anemia” with Crl:CD(SD) rats (rat, 90-day study); “Hepatocyte injury caused by porphyrin accumulation, hepatocellular hypertrophy, anemia” with Crl:CD1(ICR) mice; “Increased glycogen associated with increased ALP, anemia” with Beagle dogs (dog, 90-day study). Further, the “Time within which epyrifenacil almost disappeared” value in data set [8], in data set [9] and in data set [12] was ≤ 5 min each time. Further, the Non-enzymatic degradation result in [14] is listed as “did not present any degradants”.
